A short description of series [1]: Antioxidant activity assessed as inhibition of DPPH free radical scavenging activity after 60 mins by UV-Visible spectrophotometry. Type of series: physicochemical. In a few lines:
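Reduction of ethanolic DPPH radical read by absorbance at 517 nm at 0 and after 60 min at room temperature. I% = 100×(A0−A60)/A0. IC50 is the concentration giving 50% radical inhibition. Run in triplicate, mean ± SEM; Trolox reference.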

Series [2] is described as follows: Antioxidant activity in HMEC1 assessed as inhibition of cell induced LDL oxidation by measuring TBARS level at 1 uM relative to control. The class given is functional, Homo sapiens, HMEC-1. More on the design: scale not given: the % may be the effect or the level left. In a few lines: (§1)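 HMEC-1 (passage 30-36) in serum-free RPMI 1640 with native human LDL (100 µg apoB/mL). Agent added with the LDL in DMSO (0.1% final), 14 h at 37 °C. TBARS measured in the medium and expressed as % of LDL-plus-vehicle control; Trolox reference. Mean ± SEM of 4 experiments.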

Series [3] can be described thus: Antioxidant activity in HMEC1 assessed as inhibition of cell induced LDL oxidation by measuring TBARS level at 10 uM relative to control. Type of series: functional, Homo sapiens, HMEC-1. More on the design: scale not given: the % may be the effect or the level left. The gist of the method:
as §1

The nature of series [4]: Cytotoxicity against HMEC1 assessed as cell viability at 1 uM after 24 hrs by MTT assay in absence of oxidized LDL. The note with it: human, HMEC1 cells; read-out: Activity. The arrangement: species or system HMEC-1.
A short description of series [5]: Cytoprotective activity in HMEC1 assessed as inhibition of oxidized LDL induced toxicity measured as residual viability at 1 uM after 24 hrs by MTT assay (reference value: 20 +/- 5 %). The class given is functional, Homo sapiens, HMEC-1.
Series [6] is described as follows: Cytoprotective activity in HMEC1 assessed as inhibition of oxidized LDL induced toxicity measured as residual viability at 10 uM after 24 hrs by MTT assay (reference value: 20 +/- 5 %). The class given is functional, Homo sapiens, HMEC-1.
Series [7] concerns HMEC-1. The series is described as follows: Antiangiogenic activity in HMEC1 assessed as inhibition of oxidized LDL induced tube formation at 10 uM after 18 hrs by calcein staining based fluorescence microscopy. Particulars: Homo sapiens. The class given is functional. The gist of the method:
(§2)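 HMEC-1 (passage 30-36, serum-starved 24 h) seeded at 30,000 cells/well on Matrigel. Grown 18 h at 37 °C in MCDB-131 with UV-C mildly oxidized LDL (20 µg/mL) ± agent (10 µM). Controls were 0.1% FBS (negative) and 2.5% FBS (positive). Calcein stain (1 µM, 30 min), then fluorescence microscopy. Linked cells counted as % of total cells; mean ± SEM, 4 experiments.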

For series [8], the system named is HMEC-1. The series is described as follows: Inhibition of oxidized LDL induced intracellular ROS formation in HMEC1 at 10 uM preincubated for 30 to 40 mins followed by H2DCFDA-AM addition by fluorescence analysis. The class given is functional, cell-based. Particulars: Homo sapiens. In a few lines: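 HMEC-1 given oxLDL (20 µg/mL) ± agent (10 µM) for 40 min. H2DCFDA-AM (5 µM final) added 30 min before the end, then cells washed three times with PBS. Homogenate fluorescence read at ex 495/em 520 nm as a ratio to unstimulated control. Mean ± SEM, 4 experiments.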

A short description of series [9]: Cytotoxicity against HMEC1 assessed as cell viability at 10 uM after 24 hrs by MTT assay in absence of oxidized LDL. More on the design: species or system HMEC-1. The note with it: human, HMEC1 cells; read-out: Activity.
Series [10] in a line: Antiangiogenic activity in HMEC1 assessed as inhibition of oxidized LDL induced tube formation measured as residual tube at 10 uM after 18 hrs by calcein staining based fluorescence microscopy. Type of series: functional, Homo sapiens, HMEC-1. The gist of the method: as §2
The nature of series [11]: Antioxidant activity assessed as inhibition of DPPH free radical scavenging activity by EPR spectrophotometry. Type of series: physicochemical. The gist of the method:
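DPPH radical scavenging measured by EPR spectroscopy instead of absorbance at 517 nm, used where staining prevented the absorbance reading; value given as IC50 for 50% DPPH radical inhibition.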

Calls of active or inactive are those of the source. The rule behind the calls is not given here. A value given as a limit tells only on which side of the number the result lay.

The source of these data is ChEMBL document CHEMBL3813648, “Synthesis and evaluation of antioxidant phenolic diaryl hydrazones as potent antiangiogenic agents in atherosclerosis” (Bioorg Med Chem, 2016).

As to `COc1cc(/C=N/Nc2nc3ccccc3s2)cc(-c2cc(/C=N/Nc3nc4ccccc4s3)cc(OC)c2O)c1O`, the IC50 in series [1] came out at 27.7 µM. The Activity in series [2] was 19%; in series [3] it was 7%; in series [5], 58%; in series [6], 91%. The viability at 24 h, 1 µM in [4] turned out to be 90%. For the same compound, in series [7], the “antiangiogenic activity (active/not active)” value was “Active”. Moreover, the “ROS inhibition (active/not active)” value in series [8] is “Active”. Moreover, in series [9], the viability at 24 h, 10 µM worked out at 78%.
In the case of `COc1cc(/C=N/NC(=O)c2cc(C)n[nH]2)cc(Oc2cc(/C=N/NC(=O)c3cc(C)n[nH]3)cc(OC)c2O)c1O`, the IC50 in series [1] worked out at 19.8 µM. Besides, the Activity in series [2] came out at 97%; in [3] it was 91%; in [5] it was 41%; in series [6] it was 65%. In addition, the viability at 24 h, 1 µM in series [4] is 95%. In addition, the viability at 24 h, 10 µM in [9] was 100%.
Turning to `COc1cc(/C=N/N=c2\[nH]ncc3ccccc23)cc(-c2cc(/C=N/N=c3/[nH]ncc4ccccc34)cc(OC)c2O)c1O.Cl.Cl`, the Activity worked out at 56% in series [2], 8% in series [3], 52% in series [5] and 99% in series [6].
As to `COc1cc(/C=N/N=c2/[nH]ncc3ccccc23)cc(Oc2cc(/C=N/N=c3/[nH]ncc4ccccc34)cc(OC)c2O)c1O.Cl.Cl`, the IC50 in [1] came out at 11.5 µM. For the same compound, the Activity in series [2] is reported as 37%; in series [3] it was 10%; in series [5], 56%; in series [6], 72%; in series [10], below 5%. Moreover, the viability at 24 h, 1 µM in [4] was 95%. In addition, the “ROS inhibition (active/not active)” value in series [8] was “Active”. Also, the viability at 24 h, 10 µM in series [9] worked out at 90%.
Regarding `COc1cc(/C=N/NC(=O)OCc2ccccc2)cc(Oc2cc(/C=N/NC(=O)OCc3ccccc3)cc(OC)c2O)c1O`, the half-maximal inhibitory concentration (IC50) in series [1] came out at 23.6 µM. Moreover, the Activity in [2] was 28%; in series [3], 6%; in [5], 51%; in series [6] it was 69%. The viability at 24 h, 1 µM in [4] amounted to 102%. The “antiangiogenic activity (active/not active)” value in series [7] was “inactive”. The “ROS inhibition (active/not active)” value in series [8] is “inactive”. Besides, the viability at 24 h, 10 µM in series [9] came out at 94%.
As to `COc1cc(/C=N/NC(=O)c2ccncc2)cc(-c2cc(/C=N/NC(=O)c3ccncc3)cc(OC)c2O)c1O`, the IC50 in series [1] amounted to 38.8 µM. The Activity came to 112% in series [2], 92% in [3], 18% in [5] and 19% in series [6]. In addition, the viability at 24 h, 1 µM in [4] turned out to be 100%. The viability at 24 h, 10 µM in series [9] is 88%.
In the case of `COc1cc(C=O)cc(-c2cc(C=O)cc(OC)c2O)c1O`, the IC50 in series [1] came out at 382 µM. Besides, the Activity in series [2] amounted to 103%; in series [3], 88%; in series [5], 19%; in series [6], 21%. In addition, in series [4], the viability at 24 h, 1 µM stood at 100%. Besides, in series [9], the viability at 24 h, 10 µM is 99%.
For the compound `COc1cc(/C=N/Nc2nncc3ccccc23)cc(-c2cc(/C=N/Nc3nncc4ccccc34)cc(OC)c2O)c1O`, in [1], the IC50 was determined as 9.7 µM. Besides, the viability at 24 h, 1 µM in [4] amounted to 109%. In addition, in series [7], the “antiangiogenic activity (active/not active)” value was “Active”. Also, the “ROS inhibition (active/not active)” value in series [8] is “Active”. Further, the viability at 24 h, 10 µM in [9] turned out to be 98%.
As for `Cc1c(C)c2c(c(C)c1O)CCC(C)(C(=O)O)O2` (configuration not stated) [TROLOX], the half-inhibitory concentration (IC50) in series [1] came to 20.1 µM; in [11], 17.7 µM. In addition, the Activity in [2] is on record as 57%; in series [3] it was 10%; in [5], 45%; in series [6], 68%; in [10] it was 20%. Besides, the viability at 24 h, 1 µM in [4] came out at 98%. Besides, in series [7], the “antiangiogenic activity (active/not active)” value is “Active”. For the same compound, the “ROS inhibition (active/not active)” value in series [8] was “Active”. Also, in series [9], the viability at 24 h, 10 µM was 95%.
With `COc1cc(/C=N/NC(=O)c2cc(C)n[nH]2)cc(-c2cc(/C=N/NC(=O)c3cc(C)n[nH]3)cc(OC)c2O)c1O`, the IC50 in series [1] is 29.1 µM. For the same compound, the Activity in series [2] was found to be 99%; in series [3] it was 71%; in series [5], 14%; in series [6], 40%. The viability at 24 h, 1 µM in series [4] came out at 107%. Moreover, the viability at 24 h, 10 µM in series [9] turned out to be 105%.
Take `COc1cc(/C=N/NC(=O)c2ccncc2)cc(Oc2cc(/C=N/NC(=O)c3ccncc3)cc(OC)c2O)c1O`: the IC50 in [1] was found to be 21.5 µM. The Activity in series [2] was 100%; in [3], 88%; in series [5], 42%; in [6], 66%. Also, the viability at 24 h, 1 µM in series [4] amounted to 95%. Further, the viability at 24 h, 10 µM in series [9] stood at 92%.
As to `COc1cc(C=O)cc(Oc2cc(C=O)cc(OC)c2O)c1O`, the IC50 in [1] was found to be 289 µM. The Activity in series [2] was 95%; in series [3], 87%; in series [5], 32%; in series [6], 35%. Moreover, the viability at 24 h, 1 µM in series [4] turned out to be 89%. Moreover, in series [9], the viability at 24 h, 10 µM was determined as 85%.
As to `COc1cc(/C=N/Nc2nc3ccccc3s2)cc(Oc2cc(/C=N/Nc3nc4ccccc4s3)cc(OC)c2O)c1O`, the IC50 in [1] turned out to be 8.6 µM. The Activity came to 93% in series [2], 12% in [3], 51% in [5] and 69% in series [6]. In series [4], the viability at 24 h, 1 µM was 93%. Further, the “antiangiogenic activity (active/not active)” value in series [7] is “Active”. Moreover, in series [8], the “ROS inhibition (active/not active)” value was “Active”. For the same compound, the viability at 24 h, 10 µM in series [9] turned out to be 80%.
`COc1cc(/C=N/NC(=O)OCc2ccccc2)cc(-c2cc(/C=N/NC(=O)OCc3ccccc3)cc(OC)c2O)c1O`: the IC50 in series [1] worked out at 59.7 µM. In addition, the Activity in [2] came out at 18%; in series [3] it was 5%; in [5], 52%; in [6], 90%. Moreover, in [4], the viability at 24 h, 1 µM is 91%. Besides, in [7], the “antiangiogenic activity (active/not active)” value was “Active”. For the same compound, the “ROS inhibition (active/not active)” value in series [8] was “Active”. Besides, the viability at 24 h, 10 µM in [9] worked out at 85%.
